PMC3548935 (Cancer research, 2012)
Values belong to the molecule of their own block, whether it stands above or below them.

Key:
[1] = tested on: orthotopic 4T1 breast tumors; assay: Tumor treatment study, orthotopic 4T1 breast tumors; format: in vivo, mouse; conditions: DOX 3 mg/kg + 4 µmol/kg iNGR i.v. every other day
[2] = tested on: 4T1 tumors; conditions: no penetrating peptide; cited from earlier work
[3] = tested on: tumors; conditions: cited from earlier work
[4] = target: NRP-1 (Homo sapiens, UniProt O14786); assay: Dose-dependent binding of phage to purified NRP-1; conditions: phage-displayed peptide, Fig. 1E; for Phage binding to immobilized NRP-1: anti-T7 phage antibody / HRP detection
How it was run: (§1)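 Peptide-displaying T7 phage was added over a range of phage amounts to purified NRP-1 or NRP-2 protein. Bound phage was detected with a rabbit anti-T7 phage antibody followed by an HRP-labeled goat anti-rabbit secondary antibody.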

[5] = target: T1, NRP-2 (Homo sapiens, UniProt O60462); assay: Dose-dependent binding of phage to purified NRP-2; conditions: phage-displayed peptide, Fig. 1F; for Phage binding to immobilized NRP-2: anti-T7 phage antibody / HRP detection
T1 sequence (O60462 21-931): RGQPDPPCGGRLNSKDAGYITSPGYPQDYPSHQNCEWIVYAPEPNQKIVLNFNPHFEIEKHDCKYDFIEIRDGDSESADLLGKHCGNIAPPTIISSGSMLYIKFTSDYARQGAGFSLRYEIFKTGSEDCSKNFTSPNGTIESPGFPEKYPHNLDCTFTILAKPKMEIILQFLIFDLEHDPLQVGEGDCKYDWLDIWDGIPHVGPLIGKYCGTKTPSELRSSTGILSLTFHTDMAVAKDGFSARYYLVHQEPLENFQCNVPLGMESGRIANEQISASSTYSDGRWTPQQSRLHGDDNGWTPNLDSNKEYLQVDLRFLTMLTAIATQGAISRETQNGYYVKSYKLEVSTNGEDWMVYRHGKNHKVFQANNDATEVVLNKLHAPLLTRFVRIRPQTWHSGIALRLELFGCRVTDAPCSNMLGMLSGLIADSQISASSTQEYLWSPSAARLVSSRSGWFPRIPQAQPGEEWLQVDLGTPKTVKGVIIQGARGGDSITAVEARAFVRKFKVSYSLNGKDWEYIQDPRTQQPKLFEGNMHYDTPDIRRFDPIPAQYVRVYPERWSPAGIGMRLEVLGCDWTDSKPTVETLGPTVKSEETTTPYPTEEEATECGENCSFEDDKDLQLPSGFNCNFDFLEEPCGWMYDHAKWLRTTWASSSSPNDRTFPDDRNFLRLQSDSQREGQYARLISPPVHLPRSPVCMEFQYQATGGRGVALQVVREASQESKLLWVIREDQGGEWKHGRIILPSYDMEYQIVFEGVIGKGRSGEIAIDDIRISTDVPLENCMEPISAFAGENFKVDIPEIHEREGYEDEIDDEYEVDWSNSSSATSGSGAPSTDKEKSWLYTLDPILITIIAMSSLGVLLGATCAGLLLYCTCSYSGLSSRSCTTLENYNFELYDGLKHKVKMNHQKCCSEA
How it was run: as §1

[6] = tested on: HUVECs; assay: Mass spectrometry of peptide inside HUVECs after incubation with FAM-peptide; format: cell-based, human; conditions: Fig. S4

Chain of NRP-1 (O14786 22-923): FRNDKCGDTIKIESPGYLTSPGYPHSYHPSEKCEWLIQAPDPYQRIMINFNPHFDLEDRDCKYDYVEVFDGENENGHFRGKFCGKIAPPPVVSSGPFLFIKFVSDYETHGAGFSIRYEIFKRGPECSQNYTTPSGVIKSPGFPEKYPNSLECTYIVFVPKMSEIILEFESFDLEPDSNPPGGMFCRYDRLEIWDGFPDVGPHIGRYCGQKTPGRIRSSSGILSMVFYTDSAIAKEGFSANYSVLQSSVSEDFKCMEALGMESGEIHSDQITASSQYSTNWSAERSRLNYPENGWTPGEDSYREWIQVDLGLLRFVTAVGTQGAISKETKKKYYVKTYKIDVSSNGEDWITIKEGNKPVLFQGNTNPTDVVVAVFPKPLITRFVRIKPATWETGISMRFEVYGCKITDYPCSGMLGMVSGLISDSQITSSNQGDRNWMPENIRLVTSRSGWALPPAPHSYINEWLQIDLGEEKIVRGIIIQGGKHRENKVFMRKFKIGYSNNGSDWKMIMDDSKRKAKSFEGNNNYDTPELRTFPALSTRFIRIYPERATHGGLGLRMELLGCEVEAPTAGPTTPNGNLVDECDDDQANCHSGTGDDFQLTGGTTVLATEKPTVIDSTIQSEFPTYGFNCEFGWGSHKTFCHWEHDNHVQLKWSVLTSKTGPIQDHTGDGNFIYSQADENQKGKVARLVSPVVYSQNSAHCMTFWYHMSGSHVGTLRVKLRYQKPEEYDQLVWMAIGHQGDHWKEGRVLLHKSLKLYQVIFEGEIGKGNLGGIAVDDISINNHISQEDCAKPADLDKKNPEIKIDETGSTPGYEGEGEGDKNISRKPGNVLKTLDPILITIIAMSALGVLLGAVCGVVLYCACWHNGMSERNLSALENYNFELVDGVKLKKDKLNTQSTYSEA

Molecule: COc1cccc2c1C(=O)c1c(O)c3c(c(O)c1C2=O)C[C@@](O)(C(=O)CO)C[C@@H]3O[C@H]1C[C@H](N)[C@H](O)[C@H](C)O1 [Doxorubicin, doxorubicin]
Efficacy of doxorubicin given together with iNGR [1]: significantly more efficacious than the drug alone

Molecule: CGKRK
Tumor homing and extravasation of NWs coated with the peptide [2]: brings the NWs to tumor vessels, but does not trigger extravasation

Molecule: CGNKRTRGC [LyP-1]
Tumor penetration [3]: penetrates into tumors through the CendR/NRP mechanism

Phage binding to immobilized NRP-1 [4]: bound to the NRPs
Phage binding to immobilized NRP-2 [5]: bound to the NRPs
Molecule: CRGDK [iRGDt]

Phage binding to immobilized NRP-1 [4]: bound to the NRPs
Affinity for NRP-1 compared with iRGDt [4]: higher affinity
Phage binding to immobilized NRP-2 [5]: bound to the NRPs
Affinity for NRP-2 compared with iRGDt [5]: higher affinity
Molecule: CRNGR [iNGRt]

Molecule: FAM-CNGRC
Peptide present inside HUVECs after incubation with FAM-peptide [6]: did not penetrate into the cells
